GalR3 antagonist = human GalR3 antagonism; HEK293 GalR3-CNG cAMP membrane potential fluorescence; galR3 body fused to GalR1 C-terminus; O60755; hit rate 0.44% among 360,000; inhibition, % at 3 µM;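 active = inhibition above the screen-wide average plus 3 SD, cut at about 13% in these data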;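 note: forskolin and galanin both at EC90 stimulate the cells; cAMP rise reported by CNG channel membrane potential dye signal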
Target sequence (O60755 1-299 limits assumed): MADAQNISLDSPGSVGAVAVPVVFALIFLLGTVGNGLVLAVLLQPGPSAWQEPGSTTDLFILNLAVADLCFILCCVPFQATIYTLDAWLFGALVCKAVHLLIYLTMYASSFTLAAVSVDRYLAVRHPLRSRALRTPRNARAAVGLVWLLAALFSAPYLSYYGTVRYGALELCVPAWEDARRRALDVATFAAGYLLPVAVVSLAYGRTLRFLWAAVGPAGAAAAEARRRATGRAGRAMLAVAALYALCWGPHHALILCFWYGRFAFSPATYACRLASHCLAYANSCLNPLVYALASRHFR
TAAR1 ag = agonists of human TAAR1. CHO RD-HGA16 TAAR1, Fluo-8 calcium fluorescence; vehicle wells 0%, saturating PEA agonist 100%. activation, % at 3 µM. hit rate 0.99% among 360,000;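 active = activation above the mean activation of all test compounds in the run plus 3 SD, cut at about 38% in these data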
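System: CHO RD-HGA16 cells carrying human TAAR1 plus Gα16; Incubation: 17-24 h seeding, 75 min 37 °C dye, 30 min RT; Measured by: Fluo-8 fluorescence, 5 s baseline then 140 s kinetic read; Control set: DMSO and PEA EC100; Replication: single well for each compound.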
OX1R antag-1 = blocks the human orexin 1 receptor; O43613; CHO/OX1R cells, Fluo-8 calcium fluorescence, orexin A; inhibition, % at 5 µM; hit rate 0.43% among 330,000; AID 434989;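 active = inhibition above its plate's threshold, mean inhibition of all tested compounds on the plate plus 3 SD, cut at about 37% in these data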
Target sequence (O43613 whole entry, looked up): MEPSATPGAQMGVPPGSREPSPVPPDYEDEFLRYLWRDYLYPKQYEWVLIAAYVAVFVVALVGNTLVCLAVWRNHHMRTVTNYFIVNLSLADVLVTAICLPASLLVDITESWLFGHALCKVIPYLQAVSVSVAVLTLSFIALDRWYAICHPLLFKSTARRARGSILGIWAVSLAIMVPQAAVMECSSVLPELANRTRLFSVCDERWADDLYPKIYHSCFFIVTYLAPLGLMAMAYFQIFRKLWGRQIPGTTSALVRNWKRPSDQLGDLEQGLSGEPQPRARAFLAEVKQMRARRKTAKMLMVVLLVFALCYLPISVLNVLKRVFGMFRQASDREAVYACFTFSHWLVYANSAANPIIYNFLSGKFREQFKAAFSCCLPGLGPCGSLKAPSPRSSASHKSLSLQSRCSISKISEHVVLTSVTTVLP
CHO parental Ca = counter-screen: ATP calcium response change in parental CHO cells | parental CHO-K1, ATP-induced calcium, Fluo-8 fluorescence | AID 463079 | inhibition, % at 5.6 µM | hit rate 0.63% among 330,000;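 active = inhibition above that plate's mean sample inhibition plus 3 SD, cut at about 26% in these data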
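Material: parental CHO cells / Compound: single nominal dose of 5.6 µM per compound / Signal: Fluo-8 fluorescence / Replicates: singlicate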
TAAR1 antag = antagonists of human TAAR1. CHO RD-HGA16 TAAR1, Fluo-8 calcium fluorescence, antagonist. hit rate 1.5% among 360,000. AID 624466. Q96RJ0. inhibition, % at 3 µM;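 active = inhibition above a per-plate cutoff, the mean inhibition of test compounds on that plate plus 3 SD, cut at about 49% in these data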
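Test system – hTAAR1-expressing CHO RD-HGA16 cells, Gα16-coupled · Also added – β-PEA at EC80 concentration, post-compound challenge · Compound – 3 µM, single point · Incubation – dye loading 75 min at 37 °C, then 30 min room temperature · Measured by – Fluo-8 intracellular calcium dye fluorescence, real-time kinetic reads · Benchmarks – vehicle and agonist controls · Replicates – singlicate, one well per test compound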
OX1R antag-2 = OX1R (human) antagonism; O43613; OX1R-expressing cells, FRET antagonist read-out; inhibition, % at 6.6 µM; hit rate 1.8% among 330,000; in the data active = inhibition mostly above about 38%, no sharp cut-off; inactive = mostly below about 40%
Each line names hits and unclear results; the compound was inactive in the other large screens. Sampled rows, rich in hits. Any-hit rate of the full collection: about 4.2%.

Clc1ccc(N=c2ssnc2Cl)cc1	TAAR1 ag 45.6
O=C(NCCN1CCN(Cc2ccc([N+](=O)[O-])cc2)CC1)C(=O)Nc1ccccc1	none
CCOc1ccc(NC(=O)CN(C)C(=O)c2ccc(C)o2)cc1OCC	none
COc1ccc([C@@H]2CC=C(C(=O)O)[C@H](c3cccc(Cl)c3)N2S(=O)(=O)c2ccc(Cl)cc2)cc1	OX1R antag-2 61.9
O=C(CSc1ncnc2[nH]ncc12)Nc1nc(-c2ccc(F)c(F)c2)cs1	OX1R antag-1 45, CHO parental Ca 42, TAAR1 antag 62, OX1R antag-2 52
O=C(CSc1nnc(-c2ccc(F)cc2)o1)Nc1ccc(S(=O)(=O)N2CCCCCC2)cc1	none
CCCCNc1c(-c2ccc(OC)c(SC3CCCCC3)c2)nc2ccc(C)cn12	OX1R antag-1 90.2, CHO parental Ca 98.5, TAAR1 antag 85.2, OX1R antag-2 31.7
CCn1c2ccc(OC)cc2c2nc3ccccc3nc21	none
COc1ccccc1N(CC(=O)N/N=C/c1c(O)ccc2ccccc12)S(C)(=O)=O	OX1R antag-2 69
COc1ccc(-c2cc(C(=O)N3CCc4ccccc4C3)no2)cc1OC	none
O=c1oc2ccccc2cc1-c1cn2cccnc2n1	OX1R antag-2 66
CCn1c(O)c(/C=C2\C=Nc3ccccc32)sc1=Nc1ccc(C)cc1	none
CC(C)C(C(=O)Nc1nccs1)c1ccc(Cl)cc1 (stereo unspecified)	none
O=C(Nc1ccc(F)cc1)C1CCN(c2ncnc3c2nc2n3CCCCC2)CC1	CHO parental Ca 64.6
Cc1oc2cc(O)ccc2c(=O)c1Oc1ccc(F)cc1	none
CCc1ccc(C(C)NC(=S)NCc2ccc(F)cc2)cc1 (stereo unspecified)	TAAR1 ag 40.3
Cc1ccc2c(COC(=O)c3ccccc3OC(F)F)cc(=O)oc2c1	TAAR1 antag 54
CC(C)NC1=C(Cl)C(=O)c2ccccc2C1=O	OX1R antag-2 43
Cc1c(C(=O)N/N=C/c2ccccc2)sc(=S)n1C	OX1R antag-2 92
COc1ccc(C2C(C(C)=O)=C(C)N=c3s/c(=C\c4ccco4)c(=O)n32)c(OC)c1 (stereo unspecified)	none
CCN(CC)C(=O)c1ccc(S(=O)(=O)N2CCC(c3nc4ccccc4s3)CC2)cc1	OX1R antag-2 37
CCn1c(SCC(=O)NC2CCCc3ccccc32)nnc1-c1cccs1 (stereo unspecified)	OX1R antag-2 70
CN(C)S(=O)(=O)c1cccc(C(=O)Nc2ccc(C(=O)Nc3cccc(S(N)(=O)=O)c3)cc2)c1	none
CC(=O)c1c(C)[nH]c(C(=O)Nc2nc(-c3ccc(Cl)cc3)cs2)c1C	none
O=C(Cc1cccs1)Nc1ccc(-c2nnc(-c3ccccc3)o2)cc1	none
CCOC(=O)N1CCN(C(=O)C2CCCN(Cc3nc(-c4ccc(Cl)cc4)oc3C)C2)CC1 (stereo unspecified)	GalR3 antagonist 82.0
CCOc1ccc(S(=O)(=O)NC(C)C(=O)NCc2ccncc2)cc1 (stereo unspecified)	none
O=C(Oc1ccc[nH]c1=O)c1cc([N+](=O)[O-])cc([N+](=O)[O-])c1	OX1R antag-2 68.5
Cc1ccc2n(n1)c(=O)c(Cc1ccccc1)c([O-])[n+]2-c1ccccc1	OX1R antag-2 48
CCn1nnnc1SCC(=O)Nc1cc(C)on1	none
O=C(COC(=O)c1cc([N+](=O)[O-])ccc1N1CCOCC1)Nc1c(Cl)cccc1Cl	OX1R antag-2 54
CCN(C(=O)CSc1nc2nc(C)cc(C)n2n1)c1cccc(C)c1	none
COC(=O)CCN1CCC(C(N)=O)CC1	none
CCOC(=O)Cc1nnc(NC(=O)COc2ccc(C)cc2)s1	TAAR1 ag 38.3
Cc1ncc(CO)c(/C=N/NC(=S)Nc2cccc(Cl)c2)c1O	none (no result: GalR3 antagonist, TAAR1 ag, TAAR1 antag)
CCN(CC)c1ccc(/C=N/NC(=O)c2cccc(S(=O)(=O)N3CCOCC3)c2)c(O)c1	OX1R antag-2 66
O=C(NCCN1CCN(c2ccc([N+](=O)[O-])cc2)CC1)NCc1ccccc1	OX1R antag-2 33.6
Cc1nnc(NC(=O)Nc2cccc(Cl)c2)s1	TAAR1 ag 43.4
CCN(CC)CCNC(=O)C1c2cc(OC)c(OC)cc2C(=O)N(C)C1c1cccs1 (stereo unspecified)	none
CN(C(=O)COC(=O)CCCN1C(=O)c2cccc3cccc(c23)C1=O)C1CCS(=O)(=O)C1 (stereo unspecified)	OX1R antag-2 67
COc1ccc(CN(C)CC(O)COC(c2ccccc2)c2ccccc2)c(OC)c1OC (stereo unspecified)	none
CCOC(=O)N1CCC(N2CCN(Cc3ccc(C)o3)C(CCO)C2)CC1 (stereo unspecified)	none
Nc1ncc(S(=O)(=O)c2ccc([N+](=O)[O-])cc2)s1	none (no result: OX1R antag-1, CHO parental Ca, OX1R antag-2)
CCCCCCC[C@@H](C/C=C/CCC(=O)N(C)C/C(=C/Cl)C/C(=C\C(=O)N1C[C@H](O)CC1=O)OC)OC	CHO parental Ca 41.2, TAAR1 antag 49.7
COc1cccc2c1C(=O)c1ccc3ccccc3c1C2=O	none (no result: GalR3 antagonist, TAAR1 ag, TAAR1 antag)
CC(=O)c1cccc(NC(=O)Nc2ccc3c(c2)N(C)C(=O)CS3)c1	TAAR1 antag 66
COc1ccc2[nH]c(=O)c(CNc3cccc(C)c3)cc2c1	OX1R antag-2 47.9
CC(=O)OCCn1c(C)[n+](CCOC(C)=O)c2cc(Cl)c(Cl)cc21	none
CC(=O)Nc1ccc(NC2=C/C(=N/S(=O)(=O)c3cccs3)c3ccccc3C2=O)cc1	none
CC(C)NS(=O)(=O)c1ccc(NC(=O)CCc2ccccc2)cc1	none
CCc1ccc(OCCSc2nc3ccccc3n2CCC(=O)O)cc1	none
Cc1ccc(C(=O)CSc2ccc(-c3ccccc3)nn2)cc1	none
O=C(Nc1ccccc1-c1nc2ccccc2[nH]1)c1ccc(N2C(=O)CCC2=O)cc1	TAAR1 antag 50
COc1cccc(C(=O)COc2cccc(NC(=O)c3cccc([N+](=O)[O-])c3)c2)c1	TAAR1 antag 68
COCCNC(=O)c1ccc2c3n(nc2c1)-c1ccc(C)cc1CO3	OX1R antag-2 64.3
O=c1[nH]c(SCc2nc3c(cnn3-c3ccccc3)c(=O)[nH]2)nc2ccccc12	none (no result: OX1R antag-1, CHO parental Ca, OX1R antag-2)
O=C(Nc1nccs1)c1cc(-c2ccccc2)nn1-c1ccccc1	none
COc1ccc(COc2cc(-c3cccc(OC)c3)nc3ccc(NC(=O)c4ccc(OC)cc4)cc23)cc1	TAAR1 antag 61
O=S(=O)(c1cccc2nsnc12)N1CCCC1	none
Cc1ccc(/C=N/NC(=O)c2nn(C)cc2Cl)cc1	none
COc1cc(/C=C/C(=O)OCC(=O)Nc2ccccc2Sc2ccc(Cl)cc2)ccc1O	CHO parental Ca 62
CCN(c1ccccc1)S(=O)(=O)c1ccc(C(=O)Nc2ccncc2)cc1	none
CCC/C=C/c1ccc(CN2C(CC(C)C)C(=O)N(Cc3cn(CC4CCCCC4)nn3)CCS2(=O)=O)cc1 (stereo unspecified)	none (no result: OX1R antag-1, CHO parental Ca, OX1R antag-2)
CC(C)C(C(=O)Nc1ccncc1)c1ccc(Cl)cc1 (stereo unspecified)	TAAR1 ag 54
O=C(COC(=O)CCOc1ccccc1)Nc1ncc(Cl)cc1Cl	none

Source: PubChem BioAssay (The Scripps Research Institute Molecular Screening Center)
